Assay results published in ChEMBL document CHEMBL3352121, “Modulation of Activity Profiles for Largazole-Based HDAC Inhibitors through Alteration of Prodrug Properties” (ACS Med Chem Lett, 2014).

Legend:
[1] = target: T1, Protein deacetylase HDAC6 (Homo sapiens) (UniProt Q9UBN7); settings: 1 uM
T1 sequence (whole entry): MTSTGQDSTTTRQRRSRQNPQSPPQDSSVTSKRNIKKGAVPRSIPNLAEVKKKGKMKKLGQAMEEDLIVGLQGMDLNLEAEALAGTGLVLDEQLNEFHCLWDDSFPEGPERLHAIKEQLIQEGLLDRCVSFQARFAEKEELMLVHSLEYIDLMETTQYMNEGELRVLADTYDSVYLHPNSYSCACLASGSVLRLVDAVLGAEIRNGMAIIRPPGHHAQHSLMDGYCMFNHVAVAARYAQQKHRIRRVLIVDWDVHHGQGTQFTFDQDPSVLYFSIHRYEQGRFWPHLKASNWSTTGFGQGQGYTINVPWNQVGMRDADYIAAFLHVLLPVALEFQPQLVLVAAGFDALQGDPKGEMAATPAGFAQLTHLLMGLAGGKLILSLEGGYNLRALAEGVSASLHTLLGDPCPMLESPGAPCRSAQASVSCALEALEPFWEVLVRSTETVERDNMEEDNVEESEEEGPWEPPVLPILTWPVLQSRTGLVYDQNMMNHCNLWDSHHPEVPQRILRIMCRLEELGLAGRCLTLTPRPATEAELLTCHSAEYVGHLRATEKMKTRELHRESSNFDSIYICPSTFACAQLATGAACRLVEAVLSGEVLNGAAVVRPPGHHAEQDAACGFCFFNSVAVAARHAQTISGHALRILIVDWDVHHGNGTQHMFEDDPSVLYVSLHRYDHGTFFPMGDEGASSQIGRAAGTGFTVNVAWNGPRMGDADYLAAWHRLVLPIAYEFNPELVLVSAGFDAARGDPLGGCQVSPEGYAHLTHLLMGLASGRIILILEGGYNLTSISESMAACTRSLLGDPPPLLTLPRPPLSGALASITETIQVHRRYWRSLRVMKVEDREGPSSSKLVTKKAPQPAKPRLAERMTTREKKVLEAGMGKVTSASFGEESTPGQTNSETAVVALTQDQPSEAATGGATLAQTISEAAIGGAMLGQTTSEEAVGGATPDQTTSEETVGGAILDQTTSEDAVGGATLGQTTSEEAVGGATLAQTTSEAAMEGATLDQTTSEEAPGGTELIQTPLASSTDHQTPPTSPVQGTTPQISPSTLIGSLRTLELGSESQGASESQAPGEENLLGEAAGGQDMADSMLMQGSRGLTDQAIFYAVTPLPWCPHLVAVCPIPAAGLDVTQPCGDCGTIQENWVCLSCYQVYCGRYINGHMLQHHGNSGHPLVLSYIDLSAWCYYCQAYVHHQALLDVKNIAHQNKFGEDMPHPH

[2] = target: T2, Histone deacetylase 8 (Homo sapiens) (UniProt Q9BY41); assay: Inhibition of HDAC8 (unknown origin) at 1 uM incubated for 30 mins in presence of BSA and DTT by fluorescence assay
T2 sequence (whole entry): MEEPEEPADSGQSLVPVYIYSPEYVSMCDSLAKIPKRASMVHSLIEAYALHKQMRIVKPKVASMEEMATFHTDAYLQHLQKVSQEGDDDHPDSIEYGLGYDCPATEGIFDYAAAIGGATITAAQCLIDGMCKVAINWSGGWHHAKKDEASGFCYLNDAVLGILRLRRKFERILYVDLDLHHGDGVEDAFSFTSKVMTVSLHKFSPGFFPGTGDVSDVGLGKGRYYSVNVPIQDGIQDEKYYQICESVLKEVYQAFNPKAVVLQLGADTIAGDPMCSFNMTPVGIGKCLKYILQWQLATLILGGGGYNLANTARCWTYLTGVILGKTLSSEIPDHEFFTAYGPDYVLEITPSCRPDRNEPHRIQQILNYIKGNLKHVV
How it was run: (§1)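 Purified HDAC isoforms were tested up to a maximum of 1 μM. IC50 values are averages of duplicate experiments. Disulfide compounds were pretreated with DTT to reduce the disulfide bond.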

[3] = target: T3, Polyamine deacetylase HDAC10 (Homo sapiens, UniProt Q969S8); assay: Inhibition of HDAC10 (unknown origin) incubated for 30 mins in presence of BSA and DTT by fluorescence assay
T3 sequence (Q969S8 whole entry): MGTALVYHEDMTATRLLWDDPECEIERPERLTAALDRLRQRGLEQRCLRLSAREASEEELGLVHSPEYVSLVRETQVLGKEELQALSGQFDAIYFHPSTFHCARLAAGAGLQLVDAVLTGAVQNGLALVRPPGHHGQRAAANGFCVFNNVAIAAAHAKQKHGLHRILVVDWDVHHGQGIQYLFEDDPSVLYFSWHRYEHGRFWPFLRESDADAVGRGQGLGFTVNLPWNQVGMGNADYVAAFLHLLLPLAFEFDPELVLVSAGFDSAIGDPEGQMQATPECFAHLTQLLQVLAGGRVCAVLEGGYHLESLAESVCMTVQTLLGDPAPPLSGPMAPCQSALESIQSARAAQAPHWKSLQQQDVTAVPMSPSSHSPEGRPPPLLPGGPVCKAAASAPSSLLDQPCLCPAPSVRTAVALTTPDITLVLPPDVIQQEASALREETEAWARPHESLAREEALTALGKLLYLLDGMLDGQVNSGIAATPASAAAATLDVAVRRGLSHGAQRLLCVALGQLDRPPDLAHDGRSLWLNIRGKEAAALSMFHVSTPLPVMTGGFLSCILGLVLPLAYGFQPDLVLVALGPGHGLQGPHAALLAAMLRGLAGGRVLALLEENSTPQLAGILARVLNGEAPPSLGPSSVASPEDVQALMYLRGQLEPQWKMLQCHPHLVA
How it was run: as §1

Histone deacetylase 5 = Histone deacetylase 5 (Homo sapiens, UniProt Q9UQL6); assay: Inhibition of HDAC5 (unknown origin) at 1 uM incubated for 30 mins in presence of BSA and DTT by fluorescence assay
How it was run: as §1

[4] = target: T4, Histone deacetylase 7 (Homo sapiens) (UniProt Q8WUI4); assay: Inhibition of HDAC7 (unknown origin) at 1 uM incubated for 30 mins in presence of BSA and DTT by fluorescence assay
T4 sequence (whole entry): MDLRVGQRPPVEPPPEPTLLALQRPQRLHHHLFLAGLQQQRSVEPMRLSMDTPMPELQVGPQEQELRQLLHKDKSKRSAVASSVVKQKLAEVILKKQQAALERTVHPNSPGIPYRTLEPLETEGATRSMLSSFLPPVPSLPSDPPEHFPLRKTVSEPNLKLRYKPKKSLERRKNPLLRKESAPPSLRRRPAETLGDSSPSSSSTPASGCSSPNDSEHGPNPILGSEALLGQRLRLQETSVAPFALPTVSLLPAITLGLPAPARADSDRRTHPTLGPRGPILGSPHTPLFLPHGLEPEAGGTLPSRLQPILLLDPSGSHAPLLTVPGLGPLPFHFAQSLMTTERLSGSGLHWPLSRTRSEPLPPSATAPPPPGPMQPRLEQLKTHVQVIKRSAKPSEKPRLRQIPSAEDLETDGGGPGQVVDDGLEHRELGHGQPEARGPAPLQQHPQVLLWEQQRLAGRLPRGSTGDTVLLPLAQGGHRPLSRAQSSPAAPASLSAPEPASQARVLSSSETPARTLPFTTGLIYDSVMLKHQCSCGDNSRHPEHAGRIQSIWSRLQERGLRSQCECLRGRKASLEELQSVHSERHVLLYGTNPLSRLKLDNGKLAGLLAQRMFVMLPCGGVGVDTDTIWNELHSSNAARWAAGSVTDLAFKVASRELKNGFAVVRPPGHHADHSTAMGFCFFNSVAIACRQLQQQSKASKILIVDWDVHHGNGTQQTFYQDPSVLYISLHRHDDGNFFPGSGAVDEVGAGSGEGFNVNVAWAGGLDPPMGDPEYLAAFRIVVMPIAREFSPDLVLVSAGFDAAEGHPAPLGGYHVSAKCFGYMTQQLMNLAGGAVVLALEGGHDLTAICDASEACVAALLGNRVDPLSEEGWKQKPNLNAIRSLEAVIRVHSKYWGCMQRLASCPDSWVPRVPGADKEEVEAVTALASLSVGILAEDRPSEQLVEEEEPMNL
How it was run: as §1

Histone deacetylase 1 = Histone deacetylase 1 (Homo sapiens, UniProt Q13547); assay: Inhibition of HDAC1 (unknown origin) incubated for 30 mins in presence of BSA and DTT by fluorescence assay
Histone deacetylase 9 = Histone deacetylase 9 (Homo sapiens, UniProt Q9UKV0); assay: Inhibition of HDAC9 (unknown origin) at 1 uM incubated for 30 mins in presence of BSA and DTT by fluorescence assay
How it was run: as §1

Histone deacetylase 1, sequence (Q13547 whole entry): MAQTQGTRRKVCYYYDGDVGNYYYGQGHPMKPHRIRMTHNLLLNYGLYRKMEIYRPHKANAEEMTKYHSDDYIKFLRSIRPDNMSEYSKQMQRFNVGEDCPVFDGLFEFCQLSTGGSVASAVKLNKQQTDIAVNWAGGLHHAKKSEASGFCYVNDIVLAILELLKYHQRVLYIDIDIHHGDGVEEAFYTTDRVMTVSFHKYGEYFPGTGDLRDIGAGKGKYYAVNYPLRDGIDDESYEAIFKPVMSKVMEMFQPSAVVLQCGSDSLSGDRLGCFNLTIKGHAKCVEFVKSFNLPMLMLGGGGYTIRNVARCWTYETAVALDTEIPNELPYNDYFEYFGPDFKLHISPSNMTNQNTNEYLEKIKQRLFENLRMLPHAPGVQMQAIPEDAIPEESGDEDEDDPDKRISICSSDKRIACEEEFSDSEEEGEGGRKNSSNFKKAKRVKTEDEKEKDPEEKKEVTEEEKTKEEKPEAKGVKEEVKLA
Histone deacetylase 9, sequence (Q9UKV0 whole entry): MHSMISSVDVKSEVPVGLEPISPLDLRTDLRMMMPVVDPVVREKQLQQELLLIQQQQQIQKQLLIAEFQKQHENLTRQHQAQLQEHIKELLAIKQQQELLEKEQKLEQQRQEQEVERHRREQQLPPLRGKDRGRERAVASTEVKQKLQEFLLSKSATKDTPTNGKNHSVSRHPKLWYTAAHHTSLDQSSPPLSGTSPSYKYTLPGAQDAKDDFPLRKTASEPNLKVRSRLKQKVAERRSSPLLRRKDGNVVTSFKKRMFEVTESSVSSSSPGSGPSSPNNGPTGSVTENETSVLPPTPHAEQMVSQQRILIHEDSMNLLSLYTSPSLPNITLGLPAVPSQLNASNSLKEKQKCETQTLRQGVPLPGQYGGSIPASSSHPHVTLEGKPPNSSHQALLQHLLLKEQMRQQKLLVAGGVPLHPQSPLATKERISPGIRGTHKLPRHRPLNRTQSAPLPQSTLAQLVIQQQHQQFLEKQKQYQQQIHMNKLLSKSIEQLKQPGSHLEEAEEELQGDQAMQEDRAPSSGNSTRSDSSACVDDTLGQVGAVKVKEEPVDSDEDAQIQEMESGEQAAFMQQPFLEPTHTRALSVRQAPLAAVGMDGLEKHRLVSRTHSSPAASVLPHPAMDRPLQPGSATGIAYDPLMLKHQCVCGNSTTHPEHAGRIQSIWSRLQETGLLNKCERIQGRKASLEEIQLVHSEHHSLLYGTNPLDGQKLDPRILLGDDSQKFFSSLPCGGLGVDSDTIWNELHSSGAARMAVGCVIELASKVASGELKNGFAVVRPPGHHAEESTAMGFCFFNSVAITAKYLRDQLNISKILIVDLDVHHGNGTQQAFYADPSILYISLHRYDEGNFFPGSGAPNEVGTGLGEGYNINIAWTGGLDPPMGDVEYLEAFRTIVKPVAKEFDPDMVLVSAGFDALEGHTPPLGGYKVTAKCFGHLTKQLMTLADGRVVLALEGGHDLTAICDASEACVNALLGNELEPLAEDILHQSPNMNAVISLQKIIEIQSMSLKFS
Histone deacetylase 5, sequence (Q9UQL6 whole entry): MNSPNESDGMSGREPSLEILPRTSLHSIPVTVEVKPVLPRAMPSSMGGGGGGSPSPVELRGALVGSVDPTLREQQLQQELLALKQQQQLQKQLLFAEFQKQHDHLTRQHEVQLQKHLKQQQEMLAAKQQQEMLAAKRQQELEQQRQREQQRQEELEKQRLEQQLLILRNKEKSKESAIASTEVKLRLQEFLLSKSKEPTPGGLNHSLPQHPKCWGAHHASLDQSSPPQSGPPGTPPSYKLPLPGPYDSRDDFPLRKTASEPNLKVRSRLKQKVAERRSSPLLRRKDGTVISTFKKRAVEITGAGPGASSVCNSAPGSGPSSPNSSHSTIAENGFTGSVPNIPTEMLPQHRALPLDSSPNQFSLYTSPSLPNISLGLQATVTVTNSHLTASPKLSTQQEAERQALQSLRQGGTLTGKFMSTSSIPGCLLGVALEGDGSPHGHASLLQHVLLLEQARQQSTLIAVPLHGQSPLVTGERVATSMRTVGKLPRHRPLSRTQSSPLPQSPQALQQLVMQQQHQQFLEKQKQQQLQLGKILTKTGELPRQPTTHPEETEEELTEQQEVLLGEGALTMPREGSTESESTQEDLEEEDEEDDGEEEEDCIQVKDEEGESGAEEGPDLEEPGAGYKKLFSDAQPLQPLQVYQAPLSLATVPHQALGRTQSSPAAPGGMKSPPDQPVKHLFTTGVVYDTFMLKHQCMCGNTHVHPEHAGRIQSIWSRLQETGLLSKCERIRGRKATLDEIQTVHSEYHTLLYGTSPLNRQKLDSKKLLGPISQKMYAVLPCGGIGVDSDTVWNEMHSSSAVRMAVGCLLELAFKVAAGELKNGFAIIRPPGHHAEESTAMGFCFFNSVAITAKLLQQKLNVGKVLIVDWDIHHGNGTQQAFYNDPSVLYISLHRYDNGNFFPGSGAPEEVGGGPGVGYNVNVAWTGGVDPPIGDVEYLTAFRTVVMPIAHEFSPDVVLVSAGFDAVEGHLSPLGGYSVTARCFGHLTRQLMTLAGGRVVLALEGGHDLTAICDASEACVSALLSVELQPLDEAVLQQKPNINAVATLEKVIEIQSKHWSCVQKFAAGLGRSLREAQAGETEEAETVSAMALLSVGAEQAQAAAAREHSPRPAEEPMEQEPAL

inhibition [1]: 45%
inhibition [2]: 36%
IC50 [3]: 0.9 nM
inhibition (Histone deacetylase 5): 22%
inhibition [4]: 34%
IC50 (Histone deacetylase 1): 0.8 nM
inhibition (Histone deacetylase 9): 45%
SMILES: C/C=C1\NC(=O)[C@H]2CSSCC/C=C/[C@H](CC(=O)N[C@H](C(C)C)C(=O)N2)OC(=O)[C@H](C(C)C)NC1=O [ROMIDEPSIN]
